Measurements reported in PubChem BioAssay.
Calls of active or inactive are those of the source.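 How the source made its calls, unless noted: active means viability at or under a set limit in both replicates, limit being median viability minus 3 SD (cut at about 48% in these data, passing the limit was not always enough); inconclusive means at or under the limit in just one replicate; inactive means at or above the limit in both replicates.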

Tests used:
[1] = reducers of endogenous Her2 protein level, primary screen, SKBR3 breast tumor cells, AlphaScreen, ATP viability (AID 461;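 active means Her2 level under about 52% in both replicate screens, with viability over 70% of control, limit read from the data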;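 on Her2 level: lower value means less Her2 protein in the cells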;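 on viability: percent of carrier control wells set as 100% viability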); conditions: 18-24 h, measured here: SKBR3 viability, ATP luminescence, at 10 µM
[2] = molecular target: Receptor tyrosine-protein kinase erbB-2 (Homo sapiens) (UniProt P04626); test: as above; conditions: 18-24 h, at 10 µM, stronger effect = lower value
Sequence of Receptor tyrosine-protein kinase erbB-2 (Homo sapiens) (P04626 whole entry, looked up): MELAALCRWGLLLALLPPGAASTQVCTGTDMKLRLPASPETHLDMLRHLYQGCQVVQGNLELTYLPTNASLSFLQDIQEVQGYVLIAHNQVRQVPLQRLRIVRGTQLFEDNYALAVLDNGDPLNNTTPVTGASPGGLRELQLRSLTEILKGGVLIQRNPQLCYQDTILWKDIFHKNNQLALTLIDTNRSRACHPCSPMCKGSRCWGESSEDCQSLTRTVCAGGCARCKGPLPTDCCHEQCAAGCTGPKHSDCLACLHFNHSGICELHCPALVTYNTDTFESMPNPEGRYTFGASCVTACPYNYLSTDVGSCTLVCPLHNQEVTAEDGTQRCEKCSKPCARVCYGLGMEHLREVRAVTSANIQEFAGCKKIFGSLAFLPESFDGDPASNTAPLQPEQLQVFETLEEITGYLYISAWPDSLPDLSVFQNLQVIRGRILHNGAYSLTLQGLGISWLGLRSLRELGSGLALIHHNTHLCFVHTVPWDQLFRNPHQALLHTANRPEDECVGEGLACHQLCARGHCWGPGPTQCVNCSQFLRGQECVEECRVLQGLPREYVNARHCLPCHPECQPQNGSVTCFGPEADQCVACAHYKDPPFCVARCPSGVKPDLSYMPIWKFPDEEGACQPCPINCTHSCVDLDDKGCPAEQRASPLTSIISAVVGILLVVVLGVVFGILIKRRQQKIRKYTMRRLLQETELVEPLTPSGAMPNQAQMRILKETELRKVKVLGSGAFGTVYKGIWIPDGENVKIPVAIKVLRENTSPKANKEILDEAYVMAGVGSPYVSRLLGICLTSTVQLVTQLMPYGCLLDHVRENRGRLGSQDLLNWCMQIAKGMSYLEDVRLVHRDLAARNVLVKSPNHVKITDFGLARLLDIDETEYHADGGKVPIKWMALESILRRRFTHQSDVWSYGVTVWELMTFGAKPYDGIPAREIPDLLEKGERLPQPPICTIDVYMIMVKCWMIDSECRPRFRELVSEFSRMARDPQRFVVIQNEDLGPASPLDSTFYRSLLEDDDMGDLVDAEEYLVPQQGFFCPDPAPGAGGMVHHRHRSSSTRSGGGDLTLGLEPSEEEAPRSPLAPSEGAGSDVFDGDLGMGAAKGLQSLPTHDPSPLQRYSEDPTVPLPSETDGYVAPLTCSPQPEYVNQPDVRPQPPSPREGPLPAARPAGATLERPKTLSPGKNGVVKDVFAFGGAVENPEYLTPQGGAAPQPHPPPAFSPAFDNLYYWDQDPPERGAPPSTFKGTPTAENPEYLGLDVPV

[3] = SK-BR-3 cell growth inhibitors, pilot screen, 24 h, human (AID 572;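 active means viability at or below 10% of carrier control in both of two separate runs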;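 further: compound exposure lasted between 18 and 24 h rather than exactly 24 h; 100% = carrier-treated control wells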); conditions: SK-BR-3 viability, CellTiter-Glo luminescence, at 10 µM, stronger effect = lower value
[4] = HUVEC growth inhibition – cell-based, human, primary screen (AID 575;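 active means viability at or below 30% in both replicate assays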;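 further: 100% = median of untreated cell wells with 0.1% DMSO on each plate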); conditions: HUVEC proliferation, CellTiter-Glo luminescence, 72 h; at 10 µM; stronger effect = lower value
In short: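 Test system: primary human umbilical vein endothelial cells. Quantity: 1250 cells/well. Compound: single 10 µM dose, 0.1% DMSO, from 5x medium stock. Timing: 72 h treatment at 37 °C. Detection: ATP-based CellTiter-Glo luminescent read. Benchmarks: vehicle and MePR control wells. Format: 384-well plates coated with collagen.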

[5] = growth inhibitors of H69AR lung tumor, primary screen, human, duplicate replicates (AID 580); conditions: H69AR lung tumor cells viability, ATP luminescence, 72 h; at 10 µM; stronger effect = lower value;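 further: 100% = mean luminescence of untreated wells and 0% = no signal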
[6] = reversal of MRP1-mediated doxorubicin resistance, pilot screen, H69AR cells, doxorubicin co-treatment (AID 601;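 active means viability loss from added drug above about 55%, and viability with drug at most 40%, in both replicates, limit read from the data, passing the limit was not always enough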); conditions: CellTiter-Glo, 72 h, at 10 µM; for differential viability (reversal): stronger effect = higher value
[7] = 384-well plate pilot, post-Golgi transport modulator project, inhibition of yeast transport mutant growth (AID 636; in the data active means inhibition above about 31%); conditions: absorbance 615 nm, about 18 h, stronger effect = higher value
[8] = growth suppression of yeast trafficking mutant, preliminary HTS, modulators of trafficking downstream of Golgi apparatus project, 1536-format plate, OD 615 nm (AID 637; in the data active means inhibition above about 30%); conditions: yeast transport mutant growth, absorbance 615 nm, 18 h; stronger effect = higher value
[9] = H69AR cells + 2 uM doxorubicin, measured here: viability with 2 uM doxorubicin, stronger effect = lower value
[10] = H69AR cells, compound alone cytotoxicity

| SMILES | viability [1] | Her2 level [2] | viability [3] | viability [4] | viability [5] | differential viability (reversal) ([6]; H69AR cells + 2 uM doxorubicin) | viability [6, 9] | viability [6, 10] | inhibition [7] | inhibition [8] |
| --- | --- | --- | --- | --- | --- | --- | --- | --- | --- | --- |
| CCCCn1c(SCC(=O)N2CC(=O)Nc3ccccc32)nnc1-c1ccoc1C | 86.5% | 85.5% (inactive) | 86.5% (inactive) | 97.5% (inactive) | 96.7% (inactive) | 4.84% (inactive) | 91.8% | 96.7% | 2.67% (inactive) | -8.55% (inactive) |
| Cc1ccc(CNC(=O)CSc2n[nH]c(N)n2)cc1 | 100% | 99.5% (inactive) | 100% (inactive) | 82.3% (inactive) | 96.6% (inactive) | -1.86% (inactive) | 98.5% | 96.6% | 0.79% (inactive) | 5.9% (inactive) |
| CCN1CCN(Cc2ccc(NC(=O)Nc3ccc(SC)cc3)cc2)CC1 | 97.5% | 82.5% (inactive) | 97.5% (inactive) | 62% (inactive) | 98.4% (inactive) | 18.2% (inactive) | 80.1% | 98.4% | -4.93% (inactive) | 1.94% (inactive) |
| CCOc1ccccc1C(=O)NCCC(=O)O | 95% | 112% (inactive) | 95% (inactive) | 111% (inactive) | 96.4% (inactive) | 1.32% (inactive) | 95.1% | 96.4% | -0.66% (inactive) | 11.3% (inactive) |
| CCCCNC(=O)c1nc2ncc(Br)cn2n1 | 108% | 75% (inactive) | 108% (inactive) | 100% (inactive) | 85.4% (inactive) | -5.97% (inactive) | 91.4% | 85.4% | -3.51% (inactive) | -2.3% (inactive) |
| CC(NCc1ccco1)C(=O)N1CCc2ccccc2C1 (stereo not given) | 108% | 108% (inactive) | 108% (inactive) | 109% (inactive) | 92.9% (inactive) | 5.48% (inactive) | 87.4% | 92.9% | 1.92% (inactive) | -2.06% (inactive) |
| C=CCSc1nnc(-c2ccccc2NC(C)=O)c(=O)[nH]1 | 106% | 105% (inactive) | 106% (inactive) | 105% (inactive) | 93% (inactive) | 9.55% (inactive) | 83.4% | 93% | -3.03% (inactive) | -0.36% (inactive) |
| CCn1c(=O)n(CC(=O)NCc2ccccc2OC)c(=O)c2ccccc21 | 95% | 84% (inactive) | 95% (inactive) | 87.5% (inactive) | 101% (inactive) | 3.65% (inactive) | 97.4% | 101% | 0.92% (inactive) | -3.06% (inactive) |
| CCCOC(=O)c1ccc(-c2c(C)noc2-c2ccc(OC)cc2O)o1 | 98% | 74.5% (inactive) | 98% (inactive) | 46.3% (inactive) | 75.8% (inactive) | -10.3% (inactive) | 86% | 75.8% | -4.81% (inactive) | -9.33% (inactive) |
| COc1ccc(C2/C(=C(/O)c3ccccc3)C(=O)C(=O)N2C)cc1 (stereo not given) | 102% | 83.5% (inactive) | 102% (inactive) | 107% (inactive) | 101% (inactive) | 3% (inactive) | 98.1% | 101% | -7.84% (inactive) | 1.97% (inactive) |
| COc1ccc(CCNC(=O)CSc2nncn2N)cc1OC | 93.5% | 80.5% (inactive) | 93.5% (inactive) | 109% (inactive) | 96.4% (inactive) | 8% (inactive) | 88.4% | 96.4% | -2.11% (inactive) | -3.5% (inactive) |
| COC(=O)C(CC(C)C)NC(=O)CSc1nc(-c2ccccc2)c(C#N)c(=O)[nH]1 (stereo not given) | 110% | 90% (inactive) | 110% (inactive) | 107% (inactive) | 108% (inactive) | 7.26% (inactive) | 100% | 108% | -3.12% (inactive) | 4.1% (inactive) |
| O=C1NC(c2cccs2)Nc2ccccc21 (stereo not given) | 107% | 86.5% (inactive) | 107% (inactive) | 111% (inactive) | 86.7% (inactive) | -4.77% (inactive) | 91.4% | 86.7% | -8.03% (inactive) | -9.52% (inactive) |
| O=C1CCC(=O)N1OCCCCOc1ccccc1 | 123% | 93% (inactive) | 123% (inactive) | 107% (inactive) | 96.2% (inactive) | 5.21% (inactive) | 91% | 96.2% | -3.55% (inactive) | 0.48% (inactive) |
| COc1ccc(S(=O)(=O)N2CCSC2c2ccccc2)cc1 (stereo not given) | 82% | 90.5% (inactive) | 82% (inactive) | 79.9% (inactive) | 76.9% (inactive) | -13.8% (inactive) | 90.7% | 76.9% | -2.7% (inactive) | -2.95% (inactive) |
| COc1cc(OC)c(OC)cc1CN(C)CCc1ccccn1 | 104% | 107% (inactive) | 104% (inactive) | 96.7% (inactive) | 86.9% (inactive) | -4.87% (inactive) | 91.8% | 86.9% | -1.79% (inactive) | 7% (inactive) |
| CN1CCCC(OC(=O)COc2ccc(Br)cc2)C1 (stereo not given) | 93.5% | 108% (inactive) | 93.5% (inactive) | 91.4% (inactive) | 89.7% (inactive) | -2.85% (inactive) | 92.5% | 89.7% | -0.8% (inactive) | -1.48% (inactive) |
| C=CCn1c(SCC2=C(C(=O)OCC)C(C)NC(=O)N2)nnc1C1CCCCC1 (stereo not given) | 100% | 105% (inactive) | 100% (inactive) | 83.6% (inactive) | 91.5% (inactive) | -4.74% (inactive) | 96.2% | 91.5% | -5.06% (inactive) | -0.98% (inactive) |
| Cc1ccc(S(=O)(=O)N2CCCC(C(=O)NC3=NCCS3)C2)cc1 (stereo not given) | 97.5% | 78.5% (inactive) | 97.5% (inactive) | 83% (inactive) | 91.8% (inactive) | 6.39% (inactive) | 85.4% | 91.8% | -6.67% (inactive) | 2.62% (inactive) |
| NCc1cccc(-n2cccn2)c1 | 110% | 103% (inactive) | 110% (inactive) | 93.2% (inactive) | 82.6% (inactive) | -10.1% (inactive) | 92.8% | 82.6% | -3.64% (inactive) | -2.7% (inactive) |
| Cc1ccc(S(=O)(=O)N2CCCC2C(=O)OCc2nc3ccccc3s2)cc1 (stereo not given) | 85.5% | 80.5% (inactive) | 85.5% (inactive) | 79.7% (inactive) | 99.2% (inactive) | 0.14% (inactive) | 99.1% | 99.2% | -7.95% (inactive) | -5.4% (inactive) |
| CCn1c(=S)ccc2ccc(OC)cc21 | 88.5% | 114% (inactive) | 88.5% (inactive) | 98.7% (inactive) | 101% (inactive) | 13.2% (inactive) | 87.6% | 101% | -5.14% (inactive) | -7.46% (inactive) |
| COc1ccccc1C(=O)Nc1ccc(S(=O)(=O)N2CCCC2)cc1 | 95.5% | 76.5% (inactive) | 95.5% (inactive) | 81.9% (inactive) | 94.5% (inactive) | 16.2% (inactive) | 78.4% | 94.5% | -4.93% (inactive) | 0.49% (inactive) |
| Cc1cnc(C(=O)Nc2ccc(-n3cnnn3)cc2)cn1 | 100% | 98.5% (inactive) | 100% (inactive) | 101% (inactive) | 105% (inactive) | 16.4% (inactive) | 88.9% | 105% | -4.93% (inactive) | -4.68% (inactive) |
| COC(=O)c1cccc(NC(=O)Cc2coc3cc(OC)ccc23)c1 | 102% | 96.5% (inactive) | 102% (inactive) | 87.1% (inactive) | 94.2% (inactive) | 15.6% (inactive) | 78.6% | 94.2% | 3.51% (inactive) | -6.19% (inactive) |
| Cc1occc1C(=O)Nc1ccccc1NC(=O)c1ccoc1C | 96.5% | 101% (inactive) | 96.5% (inactive) | 90.9% (inactive) | 100% (inactive) | 8.43% (inactive) | 92% | 100% | -4.67% (inactive) | 0.48% (inactive) |
| O=C(C1CC1)N1CCC(c2nc(-c3ccc(S(=O)(=O)NCC4CCCO4)cc3)no2)CC1 (stereo not given) | 74.5% | 114% (inactive) | 74.5% (inactive) | 54.7% (inactive) | 90.6% (inactive) | -9.35% (inactive) | 99.9% | 90.6% | 0.41% (inactive) | -0.82% (inactive) |
| O=C(CSc1nnc(-c2cccnc2)o1)Nc1ccccn1 | 92.5% | 102% (inactive) | 92.5% (inactive) | 94% (inactive) | 94.4% (inactive) | 7.92% (inactive) | 86.5% | 94.4% | 0.68% (inactive) | 31.8% (active) |
| C=CCn1c(SCC(=O)c2cc(C)n(C(C)COC)c2C)nc2sc(C)c(C)c2c1=O (stereo not given) | 97.5% | 77% (inactive) | 97.5% (inactive) | 68.2% (inactive) | 82.8% (inactive) | 60.8% (active) | 21.9% | 82.8% | -8.77% (inactive) | -4.6% (inactive) |
